According to ChEMBL document CHEMBL1152191, “Identification and optimization of N3,N6-diaryl-1H-pyrazolo[3,4-d]pyrimidine-3,6-diamines as a novel class of ACK1 inhibitors” (Bioorg Med Chem Lett, 2008):

Assays:
Activated CDC42 kinase 1 [1] = molecular target: T1, Activated CDC42 kinase 1 (Homo sapiens, UniProt Q07912); experiment: Inhibition of flag-tagged ACK1 autophosphorylation expressed in human 293 cells; type: cell-based, HEK293
Procedure, shortened: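 293 cells stably expressing Flag-ACK1 are detached with PBS/EDTA, washed, and pre-incubated in suspension with DMSO or compound. They are then re-plated for 2 h in medium with 10% FCS, with directly lysed cells as control. Autophosphorylation is read by anti-pTyr western blot after Flag IP, and IC50 determined.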

[2] = Volume of distribution at steady state in Sprague-Dawley rat at 0.5 mg/kg, iv; type: ADME, organism-based; parameters: dose 0.5 mg/kg, route intravenous; conditions: in vivo, read-out: Vdss
Procedure, shortened: (§1)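 Male Sprague–Dawley rats received 0.5 mg/kg as an iv dose, with n = 3 animals per study. CL, Vss, MRT and AUC were derived from the plasma concentration profile.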

[3] = Clearance in Sprague-Dawley rat at 0.5 mg/kg, iv; type: ADME, organism-based; parameters: dose 0.5 mg/kg, route intravenous; conditions: in vivo; procedure, shortened: as §1
Activated CDC42 kinase 1 [4] = molecular target: T1, Activated CDC42 kinase 1; experiment: Inhibition of histidine-tagged ACK1 (amino acids 117 to 489) expressed in SF9 cells
[5] = Mean residence time in Sprague-Dawley rat at 0.5 mg/kg, iv; type: ADME, organism-based; parameters: dose 0.5 mg/kg, route intravenous; conditions: in vivo; procedure, shortened: as §1
[6] = AUC in Sprague-Dawley rat at 0.5 mg/kg, iv; type: ADME, organism-based; parameters: dose 0.5 mg/kg, route intravenous; conditions: plasma; procedure, shortened: as §1
[7] = molecular target: Tyrosine-protein kinase BTK (Homo sapiens, UniProt Q06187); experiment: Inhibition of BTK
[8] = molecular target: Vascular endothelial growth factor receptor 2 (Homo sapiens, UniProt P35968); experiment: Inhibition of KDR
Angiopoietin-1 receptor = Angiopoietin-1 receptor (Homo sapiens, UniProt Q02763); experiment: Inhibition of Tie2
[9] = molecular target: Tyrosine-protein kinase Lck (Homo sapiens, UniProt P06239); experiment: Inhibition of LCK
[10] = molecular target: T2, Tyrosine-protein kinase JAK3 (Homo sapiens, UniProt P52333); experiment: Inhibition of Jak3
T2 sequence (P52333 whole entry): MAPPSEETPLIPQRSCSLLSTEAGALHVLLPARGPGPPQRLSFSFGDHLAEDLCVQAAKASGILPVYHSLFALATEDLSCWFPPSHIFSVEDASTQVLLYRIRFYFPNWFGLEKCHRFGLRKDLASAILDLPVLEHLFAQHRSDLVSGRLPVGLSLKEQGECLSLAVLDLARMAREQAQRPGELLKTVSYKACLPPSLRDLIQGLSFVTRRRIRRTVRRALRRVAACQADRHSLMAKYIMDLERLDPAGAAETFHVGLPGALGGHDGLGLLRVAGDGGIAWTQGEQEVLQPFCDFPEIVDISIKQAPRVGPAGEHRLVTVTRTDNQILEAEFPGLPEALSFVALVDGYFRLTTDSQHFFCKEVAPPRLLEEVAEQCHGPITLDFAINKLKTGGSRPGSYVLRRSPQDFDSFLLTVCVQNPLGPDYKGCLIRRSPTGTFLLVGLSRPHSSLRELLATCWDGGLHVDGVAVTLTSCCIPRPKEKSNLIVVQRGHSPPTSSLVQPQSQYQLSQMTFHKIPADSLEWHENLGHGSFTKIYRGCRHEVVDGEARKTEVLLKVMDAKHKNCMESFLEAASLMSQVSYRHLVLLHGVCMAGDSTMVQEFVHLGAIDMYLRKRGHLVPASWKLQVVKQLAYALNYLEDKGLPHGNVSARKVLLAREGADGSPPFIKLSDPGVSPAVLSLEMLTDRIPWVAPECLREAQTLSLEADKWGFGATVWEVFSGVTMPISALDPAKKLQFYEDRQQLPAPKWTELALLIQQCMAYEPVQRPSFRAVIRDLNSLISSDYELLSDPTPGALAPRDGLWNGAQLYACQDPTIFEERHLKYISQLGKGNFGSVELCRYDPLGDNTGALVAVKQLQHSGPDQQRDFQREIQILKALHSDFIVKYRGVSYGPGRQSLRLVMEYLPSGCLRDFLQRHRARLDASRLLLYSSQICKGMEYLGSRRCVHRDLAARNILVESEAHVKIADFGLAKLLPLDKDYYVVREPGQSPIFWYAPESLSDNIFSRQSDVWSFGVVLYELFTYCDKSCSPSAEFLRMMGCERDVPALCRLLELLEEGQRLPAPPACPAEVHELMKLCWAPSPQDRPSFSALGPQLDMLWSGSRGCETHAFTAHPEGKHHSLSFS

[11] = AUC in Sprague-Dawley rat at 0.4 mg/kg, iv; type: ADME, organism-based; parameters: dose 0.4 mg/kg, route intravenous; conditions: plasma
Procedure, shortened: (§2)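 Male Sprague–Dawley rats were dosed intravenously; clearance and AUC were taken from the plasma profile.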

[12] = Clearance in Sprague-Dawley rat at 0.4 mg/kg, iv; type: ADME, organism-based; parameters: dose 0.4 mg/kg, route intravenous; conditions: in vivo; procedure, shortened: as §2
[13] = Oral bioavailability in Sprague-Dawley rat at 4 mg/kg; type: ADME, organism-based; conditions: in vivo

T1 sequence (Q07912 whole entry): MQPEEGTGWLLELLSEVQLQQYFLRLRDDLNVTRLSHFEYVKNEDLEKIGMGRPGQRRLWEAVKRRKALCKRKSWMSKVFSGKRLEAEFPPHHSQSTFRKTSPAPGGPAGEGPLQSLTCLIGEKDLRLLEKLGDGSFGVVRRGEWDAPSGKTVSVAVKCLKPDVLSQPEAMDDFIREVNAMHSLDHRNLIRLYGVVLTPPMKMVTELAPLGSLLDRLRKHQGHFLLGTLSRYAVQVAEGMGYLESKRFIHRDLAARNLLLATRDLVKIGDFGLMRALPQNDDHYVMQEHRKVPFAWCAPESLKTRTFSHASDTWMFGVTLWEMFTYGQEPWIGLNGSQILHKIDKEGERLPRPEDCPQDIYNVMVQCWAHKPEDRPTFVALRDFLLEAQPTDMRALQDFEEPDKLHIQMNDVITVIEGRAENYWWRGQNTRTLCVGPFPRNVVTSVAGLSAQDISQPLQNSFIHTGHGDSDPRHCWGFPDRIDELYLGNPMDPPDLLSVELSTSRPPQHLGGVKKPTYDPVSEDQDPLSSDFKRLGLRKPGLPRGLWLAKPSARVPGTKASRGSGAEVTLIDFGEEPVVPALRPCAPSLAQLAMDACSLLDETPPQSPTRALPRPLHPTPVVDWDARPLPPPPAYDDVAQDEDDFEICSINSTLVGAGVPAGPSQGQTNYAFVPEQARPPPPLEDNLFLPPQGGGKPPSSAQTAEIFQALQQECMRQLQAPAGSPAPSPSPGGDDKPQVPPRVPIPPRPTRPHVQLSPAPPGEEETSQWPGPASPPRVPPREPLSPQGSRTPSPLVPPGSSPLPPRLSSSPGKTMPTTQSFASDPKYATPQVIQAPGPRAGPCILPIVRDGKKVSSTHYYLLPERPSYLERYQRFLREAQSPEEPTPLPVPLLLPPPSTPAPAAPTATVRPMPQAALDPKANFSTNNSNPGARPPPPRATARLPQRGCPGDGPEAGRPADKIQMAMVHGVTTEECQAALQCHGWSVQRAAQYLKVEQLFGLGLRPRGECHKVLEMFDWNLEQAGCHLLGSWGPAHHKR
Chain of Vascular endothelial growth factor receptor 2 (P35968 whole entry): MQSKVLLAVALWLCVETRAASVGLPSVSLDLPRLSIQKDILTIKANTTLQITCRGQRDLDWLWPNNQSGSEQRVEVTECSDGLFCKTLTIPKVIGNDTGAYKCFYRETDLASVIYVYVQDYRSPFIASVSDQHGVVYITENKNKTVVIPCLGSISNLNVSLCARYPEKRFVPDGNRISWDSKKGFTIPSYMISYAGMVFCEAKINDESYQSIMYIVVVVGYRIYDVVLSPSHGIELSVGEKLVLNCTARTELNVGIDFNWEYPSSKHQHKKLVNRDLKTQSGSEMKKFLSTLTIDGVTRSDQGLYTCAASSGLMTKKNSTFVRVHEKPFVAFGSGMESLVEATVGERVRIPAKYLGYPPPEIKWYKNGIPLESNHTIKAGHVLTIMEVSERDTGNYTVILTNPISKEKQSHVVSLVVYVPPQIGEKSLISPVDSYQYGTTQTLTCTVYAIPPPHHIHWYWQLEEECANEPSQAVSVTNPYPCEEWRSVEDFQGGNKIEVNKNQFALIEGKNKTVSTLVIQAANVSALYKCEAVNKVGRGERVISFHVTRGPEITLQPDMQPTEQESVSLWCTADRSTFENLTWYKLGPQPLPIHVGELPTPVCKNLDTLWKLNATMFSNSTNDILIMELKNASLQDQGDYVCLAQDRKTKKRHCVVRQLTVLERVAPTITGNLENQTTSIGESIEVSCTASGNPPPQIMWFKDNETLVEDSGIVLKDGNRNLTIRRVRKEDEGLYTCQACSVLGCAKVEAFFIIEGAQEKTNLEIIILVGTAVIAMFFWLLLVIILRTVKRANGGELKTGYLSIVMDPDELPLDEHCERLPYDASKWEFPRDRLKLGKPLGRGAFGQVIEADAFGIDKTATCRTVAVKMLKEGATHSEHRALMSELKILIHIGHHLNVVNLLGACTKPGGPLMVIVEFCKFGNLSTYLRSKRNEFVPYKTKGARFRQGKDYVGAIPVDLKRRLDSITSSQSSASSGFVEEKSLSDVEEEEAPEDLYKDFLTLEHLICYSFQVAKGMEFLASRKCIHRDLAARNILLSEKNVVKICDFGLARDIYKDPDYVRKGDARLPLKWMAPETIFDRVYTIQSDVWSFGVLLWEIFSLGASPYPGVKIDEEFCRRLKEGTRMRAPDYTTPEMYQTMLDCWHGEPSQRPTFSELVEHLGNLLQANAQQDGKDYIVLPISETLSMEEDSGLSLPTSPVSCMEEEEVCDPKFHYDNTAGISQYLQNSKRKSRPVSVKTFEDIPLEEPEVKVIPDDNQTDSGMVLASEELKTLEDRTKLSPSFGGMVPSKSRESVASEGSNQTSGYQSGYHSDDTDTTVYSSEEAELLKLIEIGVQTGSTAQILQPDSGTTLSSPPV
Chain of Tyrosine-protein kinase BTK (Q06187 whole entry): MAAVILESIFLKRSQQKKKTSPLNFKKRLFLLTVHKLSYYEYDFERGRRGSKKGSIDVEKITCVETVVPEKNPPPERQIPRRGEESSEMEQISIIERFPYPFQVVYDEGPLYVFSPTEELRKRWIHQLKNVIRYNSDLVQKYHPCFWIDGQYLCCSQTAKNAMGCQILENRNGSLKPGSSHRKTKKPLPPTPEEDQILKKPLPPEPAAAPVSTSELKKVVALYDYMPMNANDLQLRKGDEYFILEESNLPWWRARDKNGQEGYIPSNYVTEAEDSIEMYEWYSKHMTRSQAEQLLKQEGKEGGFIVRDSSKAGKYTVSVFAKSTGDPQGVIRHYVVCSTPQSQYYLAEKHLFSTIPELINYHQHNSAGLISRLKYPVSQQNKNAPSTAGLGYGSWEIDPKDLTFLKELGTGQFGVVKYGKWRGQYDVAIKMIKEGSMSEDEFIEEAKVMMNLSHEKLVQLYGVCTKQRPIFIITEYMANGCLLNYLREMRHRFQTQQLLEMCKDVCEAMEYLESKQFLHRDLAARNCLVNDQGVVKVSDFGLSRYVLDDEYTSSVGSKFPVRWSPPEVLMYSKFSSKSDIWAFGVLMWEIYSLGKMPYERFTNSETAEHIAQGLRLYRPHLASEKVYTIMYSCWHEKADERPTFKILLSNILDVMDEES
Chain of Tyrosine-protein kinase Lck (P06239 whole entry): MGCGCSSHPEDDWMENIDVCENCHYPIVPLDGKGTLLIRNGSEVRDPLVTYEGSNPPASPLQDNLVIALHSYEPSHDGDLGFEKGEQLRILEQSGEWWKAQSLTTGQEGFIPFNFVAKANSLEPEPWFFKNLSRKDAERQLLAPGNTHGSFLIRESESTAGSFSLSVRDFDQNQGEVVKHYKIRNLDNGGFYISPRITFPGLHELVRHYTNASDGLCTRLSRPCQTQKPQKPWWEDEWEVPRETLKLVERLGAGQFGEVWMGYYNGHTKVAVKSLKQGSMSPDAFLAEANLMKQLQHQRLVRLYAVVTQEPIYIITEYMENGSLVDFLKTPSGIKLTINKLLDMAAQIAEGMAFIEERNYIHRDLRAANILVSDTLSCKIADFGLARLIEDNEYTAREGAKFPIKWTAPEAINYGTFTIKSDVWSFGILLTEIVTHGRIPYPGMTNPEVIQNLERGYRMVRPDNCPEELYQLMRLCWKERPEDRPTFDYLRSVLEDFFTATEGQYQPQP
Chain of Angiopoietin-1 receptor (Q02763 whole entry): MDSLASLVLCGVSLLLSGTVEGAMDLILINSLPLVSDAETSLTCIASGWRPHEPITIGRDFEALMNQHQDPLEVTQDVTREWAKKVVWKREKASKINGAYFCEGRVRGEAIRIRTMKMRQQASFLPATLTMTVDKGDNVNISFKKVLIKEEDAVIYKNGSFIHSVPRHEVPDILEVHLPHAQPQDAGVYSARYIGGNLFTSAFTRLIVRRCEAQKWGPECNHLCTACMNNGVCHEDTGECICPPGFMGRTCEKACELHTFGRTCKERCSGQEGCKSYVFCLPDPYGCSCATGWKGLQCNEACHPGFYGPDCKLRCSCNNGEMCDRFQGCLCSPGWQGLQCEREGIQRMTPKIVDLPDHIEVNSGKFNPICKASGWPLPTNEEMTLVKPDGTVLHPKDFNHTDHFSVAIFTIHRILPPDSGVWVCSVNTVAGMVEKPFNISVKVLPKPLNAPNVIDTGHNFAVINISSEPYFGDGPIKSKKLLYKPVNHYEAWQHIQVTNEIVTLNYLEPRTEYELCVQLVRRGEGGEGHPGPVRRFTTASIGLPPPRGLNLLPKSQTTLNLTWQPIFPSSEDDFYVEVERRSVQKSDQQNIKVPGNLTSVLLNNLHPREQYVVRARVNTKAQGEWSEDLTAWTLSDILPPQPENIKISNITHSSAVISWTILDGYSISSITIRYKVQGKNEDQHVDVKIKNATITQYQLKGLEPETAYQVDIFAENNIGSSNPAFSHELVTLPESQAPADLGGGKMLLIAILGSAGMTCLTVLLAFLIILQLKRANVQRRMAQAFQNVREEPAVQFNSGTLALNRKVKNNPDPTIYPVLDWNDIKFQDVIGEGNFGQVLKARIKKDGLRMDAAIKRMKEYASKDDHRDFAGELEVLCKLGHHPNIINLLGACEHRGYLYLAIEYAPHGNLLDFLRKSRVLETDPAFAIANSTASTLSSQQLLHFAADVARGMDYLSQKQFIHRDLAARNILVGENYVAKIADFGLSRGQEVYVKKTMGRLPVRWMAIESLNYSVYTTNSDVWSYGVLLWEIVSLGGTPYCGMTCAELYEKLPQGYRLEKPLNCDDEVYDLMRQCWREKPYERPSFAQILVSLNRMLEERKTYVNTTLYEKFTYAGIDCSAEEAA

SMILES | IC50 (Activated CDC42 kinase 1 [1]) [nM] | Ki (Activated CDC42 kinase 1 [4]) [nM] | also measured
COC(C)(C)CCn1nc(Nc2c(C)cccc2C)c2cnc(Nc3ccc(OCCCN4CCCCC4)c(F)c3)nc21 | 60 | 3 | Vd [2]: 7.5 L/kg; clearance [3]: 58.3 mL/min/kg; MRT [5]: 2 h; AUC [6]: 148 ng·h/mL
COC(C)(C)CCn1nc(Nc2c(C)cccc2C)c2cnc(Nc3ccc(OCCN4CCCC4)cc3)nc21 | 20 | 3 | Ki [7]: 0.25 nM; Ki [8]: 1590 nM; Ki (Angiopoietin-1 receptor): 1160 nM; Ki [9]: 0.04 nM; Ki [10]: 170 nM
CCOc1ccccc1Oc1nc(Nc2ccc(N3CCNCC3)cc2)ncc1C(=O)Nc1c(C)cccc1C | 100 | 20 | Ki [7]: 78 nM; Ki [8]: > 25000 nM; Ki (Angiopoietin-1 receptor): > 8300 nM; AUC [11]: 76 ng·h/mL; clearance [12]: 63.3 mL/min/kg; Ki [9]: 13 nM; Ki [10]: 74 nM
COC(C)(C)CCn1nc(Nc2c(C)cc(C)cc2C)c2cnc(Nc3ccc(N4CCN(C)CC4)cc3)nc21 | 50 | 12 | 
Cc1cccc(C)c1Nc1nn(CCCN2CCCC2)c2nc(Nc3ccccc3)ncc12 | 300 | 100 | 
OC[C@H](O)CCn1nc(Nc2c(Cl)cccc2Cl)c2cnc(Nc3ccccc3)nc21 | 20 | 10 | bioavailability [13]: 30%
Cc1cccc(C)c1Nc1nn(CC[C@@H](O)CO)c2nc(Nc3ccccc3)ncc12 | 60 | 30 | 
CN1CCN(CCn2nc(Nc3c(Cl)cccc3Cl)c3cnc(Nc4ccccc4)nc32)CC1 | 30 | 10 | 
ON1CCN(CCn2nc(Nc3c(Cl)cccc3Cl)c3cnc(Nc4ccccc4)nc32)CC1 | 30 | 50 | 
Cc1cccc(C)c1Nc1nn(CC[C@@H](O)CN(C)C)c2nc(Nc3ccccc3)ncc12 | 190 | 80 | 
COC(C)(C)CCn1nc(Nc2c(C)cccc2C)c2cnc(Nc3ccc(N4CCNCC4)cc3)nc21 |  |  | Vd [2]: 20.3 L/kg; clearance [3]: 95 mL/min/kg; MRT [5]: 3.5 h; AUC [6]: 104 ng·h/mL
COC(C)(C)CCn1nc(Nc2ccccc2)c2cnc(Nc3ccccc3)nc21 |  | > 4000 | 
COC(C)(C)CCn1nc(Nc2c(C)cc(C)cc2C)c2cnc(Nc3ccccc3)nc21 |  | > 2500 | 
CN(C)CCCn1nc(Nc2c(Cl)cccc2Cl)c2cnc(Nc3ccccc3)nc21 | 20 | 5 | 
CCN(CC)CCCn1nc(Nc2c(C)cccc2C)c2cnc(Nc3ccccc3)nc21 | 140 | 40 | 
CN(C)CCn1nc(Nc2c(Cl)cccc2Cl)c2cnc(Nc3ccccc3)nc21 | 140 | 5 | 

SMILES | IC50 (Activated CDC42 kinase 1 [1]) [nM] | Ki (Activated CDC42 kinase 1 [4]) [nM] | also measured
COC(C)(C)CCn1nc(Nc2c(C)cccc2C)c2cnc(Nc3ccccc3)nc21 | 20 | 3 | 
COC(C)(C)CCn1nc(Nc2c(Cl)cccc2Cl)c2cnc(Nc3ccccc3)nc21 | 40 | 7 | 
COC(C)(C)CCn1nc(Nc2c(Cl)cccc2Cl)c2cnc(Nc3ccc(N4CCNCC4)cc3)nc21 | 10 | 12 | Vd [2]: 15.4 L/kg; clearance [3]: 70 mL/min/kg; MRT [5]: 3.6 h; AUC [6]: 117 ng·h/mL
COC(C)(C)CCn1nc(Nc2c(C)cccc2C)c2cnc(Nc3ccc(N4CCN(C)CC4)cc3)nc21 | 20 | 2 | 
CN(C)[C@@H]1CCN(CCn2nc(Nc3c(Cl)cccc3Cl)c3cnc(Nc4ccccc4)nc32)C1 | 20 | 10 | 
CN(C)C(=O)Cn1nc(Nc2c(Cl)cccc2Cl)c2cnc(Nc3ccccc3)nc21 | 90 | 30 | 
COC(C)(C)CCn1nc(Nc2c(C)cccc2C)c2cnc(Nc3ccc(OCCN4CCCC4)c(F)c3)nc21 | 20 | 3 | Ki [7]: 125 nM; Ki [8]: > 12500 nM; Ki (Angiopoietin-1 receptor): > 2500 nM; Ki [9]: 11 nM; Ki [10]: > 12500 nM
COC(C)(C)CCn1nc(Nc2c(Cl)cccc2Cl)c2cnc(Nc3ccc(OCCN4CCCC4)c(F)c3)nc21 | 30 | 2 | Vd [2]: 7.7 L/kg; clearance [3]: 48.3 mL/min/kg; MRT [5]: 2.7 h; AUC [6]: 174 ng·h/mL
COC(C)(C)CCn1nc(Nc2c(C)cc(F)cc2C)c2cnc(Nc3ccc(N4CCN(C)CC4)cc3)nc21 | 20 | 10 | 
COC(C)(C)CCn1nc(Nc2ccccc2)c2cnc(Nc3ccc(N4CCN(C)CC4)cc3)nc21 | 2100 | 400 | 
Cc1cccc(C)c1Nc1nn(CCN2CCOCC2)c2nc(Nc3ccccc3)ncc12 | 70 | 50 | 
O=C(Cn1nc(Nc2c(Cl)cccc2Cl)c2cnc(Nc3ccccc3)nc21)N1CCOCC1 | 140 | 70 | 
OC[C@H]1CCCN1CCn1nc(Nc2c(Cl)cccc2Cl)c2cnc(Nc3ccccc3)nc21 | 50 | 30 | 
COC(C)(C)CCn1nc(Nc2c(C)cc(F)cc2C)c2cnc(Nc3ccccc3)nc21 | 5500 | 26 | 
Cc1cccc(C)c1Nc1nn(CCCN(C)C)c2nc(Nc3ccccc3)ncc12 | 40 | 30 | 
